Reference: ChEMBL document CHEMBL2074053, “Modified jatrophane diterpenes as modulators of multidrug resistance from Euphorbia dendroides L” (Bioorg Med Chem, 2003)
One block for each compound: values may come before it.

What was measured:
Assay type in all cases: functional, cell-based
Details in all cases: k562/r7, 5 µM
[1] = target: T1, ATP-dependent translocase ABCB1 (Homo sapiens, UniProt P08183); test: TP_TRANSPORTER: inhibition of Daunomycin efflux (Daunomycin: 10 uM, 13alpha-OH Terracinolide B: 5 uM) in K562/R7 cells
How it was run: (§1)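 Cells washed twice in ice-cold PBS and held on ice. Intracellular daunomycin read by flow cytometry. Efflux inhibition is the fluorescence shift relative to 2 µM cyclosporin A as positive control. Duplicates, at least three separate experiments.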

[2] = target: T1, ATP-dependent translocase ABCB1; test: TP_TRANSPORTER: inhibition of Daunomycin efflux (Daunomycin: 10 uM, 13alpha-OH Terracinolide G: 5 uM) in K562/R7 cells; how it was run: as §1
[3] = target: T1, ATP-dependent translocase ABCB1; test: TP_TRANSPORTER: inhibition of Daunomycin efflux (Daunomycin: 10 uM, Terracinolide L: 5 uM) in K562/R7 cells; how it was run: as §1
[4] = target: T1, ATP-dependent translocase ABCB1; test: TP_TRANSPORTER: inhibition of Daunomycin efflux (Daunomycin: 10 uM, Epiabeodendroidin F: 5 uM) in K562/R7 cells; how it was run: as §1
[5] = target: T1, ATP-dependent translocase ABCB1; test: TP_TRANSPORTER: inhibition of Daunomycin efflux (Daunomycin: 10 uM, Terracinolide B: 5 uM) in K562/R7 cells; how it was run: as §1
[6] = target: T1, ATP-dependent translocase ABCB1; test: TP_TRANSPORTER: inhibition of Daunomycin efflux (Daunomycin: 10 uM, Terracinolide C: 5 uM) in K562/R7 cells; how it was run: as §1
[7] = target: T1, ATP-dependent translocase ABCB1; test: TP_TRANSPORTER: inhibition of Daunomycin efflux (Daunomycin: 10 uM, Terracinolide K: 5 uM) in K562/R7 cells; how it was run: as §1

T1 sequence (P08183 whole entry): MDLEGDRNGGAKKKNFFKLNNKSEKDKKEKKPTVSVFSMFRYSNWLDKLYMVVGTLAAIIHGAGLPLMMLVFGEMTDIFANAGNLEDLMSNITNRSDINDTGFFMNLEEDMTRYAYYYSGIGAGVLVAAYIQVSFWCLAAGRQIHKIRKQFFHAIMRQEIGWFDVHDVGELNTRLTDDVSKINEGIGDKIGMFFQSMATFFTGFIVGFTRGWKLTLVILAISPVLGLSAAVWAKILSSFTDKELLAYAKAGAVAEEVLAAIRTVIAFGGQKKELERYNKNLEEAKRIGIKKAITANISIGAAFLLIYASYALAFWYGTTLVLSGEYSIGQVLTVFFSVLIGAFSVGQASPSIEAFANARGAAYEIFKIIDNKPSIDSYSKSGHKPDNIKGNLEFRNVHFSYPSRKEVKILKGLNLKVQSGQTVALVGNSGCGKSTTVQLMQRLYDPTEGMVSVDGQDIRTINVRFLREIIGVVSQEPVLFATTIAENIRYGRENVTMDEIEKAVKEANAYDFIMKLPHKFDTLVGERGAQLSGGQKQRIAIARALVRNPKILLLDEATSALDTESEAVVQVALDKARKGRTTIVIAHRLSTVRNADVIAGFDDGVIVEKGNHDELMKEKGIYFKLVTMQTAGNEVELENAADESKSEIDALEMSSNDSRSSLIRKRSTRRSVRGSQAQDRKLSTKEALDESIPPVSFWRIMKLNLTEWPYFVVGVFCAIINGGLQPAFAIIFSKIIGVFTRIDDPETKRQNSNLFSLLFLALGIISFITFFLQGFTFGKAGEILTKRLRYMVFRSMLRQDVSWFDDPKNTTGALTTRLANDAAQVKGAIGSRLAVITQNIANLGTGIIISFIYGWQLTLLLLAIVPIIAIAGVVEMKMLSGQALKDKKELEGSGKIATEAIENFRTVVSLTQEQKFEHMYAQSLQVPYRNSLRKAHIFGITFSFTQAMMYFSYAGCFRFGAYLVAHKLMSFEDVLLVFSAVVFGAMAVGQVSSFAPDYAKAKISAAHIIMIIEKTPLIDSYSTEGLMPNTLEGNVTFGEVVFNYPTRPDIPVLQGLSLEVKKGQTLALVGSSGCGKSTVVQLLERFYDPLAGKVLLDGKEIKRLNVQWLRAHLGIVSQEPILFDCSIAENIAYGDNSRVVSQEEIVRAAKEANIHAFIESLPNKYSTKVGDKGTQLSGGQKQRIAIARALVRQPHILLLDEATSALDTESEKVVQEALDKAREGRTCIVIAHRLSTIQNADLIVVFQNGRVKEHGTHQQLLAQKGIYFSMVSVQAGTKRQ

Structure (SMILES): CC(=O)O[C@H]1[C@@H](OC(C)=O)C(C)(C)/C=C/[C@@](C)(O)C(=O)[C@@]2(OC(C)=O)C[C@@](C)(OC(C)=O)[C@H](OC(C)=O)[C@@H]2[C@H]2OC(=O)CC[C@@]2(OC(C)=O)[C@@H]1OC(=O)C(C)C
Activity [1]: inhibitor [+]

Structure (SMILES): C=C1[C@H](OC(=O)c2ccccc2)[C@@H](OC(C)=O)[C@@H](OC(C)=O)C(C)(C)/C=C/[C@H](C)[C@]2(O)C[C@@](C)(O)[C@H](OC(C)=O)[C@@H](C2=O)[C@H]1OC(=O)C(C)C [EPIABEODENDROIDIN F]
Activity [4]: inhibitor [+]

Structure (SMILES): CC(=O)O[C@H]1[C@@H](OC(C)=O)C(C)(C)/C=C/[C@H](C)C(=O)[C@@]2(OC(C)=O)C[C@@](C)(OC(C)=O)[C@H](O)[C@@H]2[C@H]2OC(=O)CC[C@@]2(OC(C)=O)[C@@H]1OC(=O)C(C)C [TERRACINOLIDE C]
Activity [6]: inhibitor [+]

Now from value to compound:

Activity [2]: inhibitor [+]
Structure (SMILES): CC(=O)O[C@H]1[C@@H](OC(C)=O)C(C)(C)/C=C/[C@@](C)(O)C(=O)[C@@]2(O)C[C@@](C)(OC(C)=O)[C@H](OC(C)=O)[C@@H]2[C@H]2OC(=O)CC[C@@]2(OC(C)=O)[C@@H]1OC(=O)C(C)C

Activity [3]: is not an inhibitor [-]
Structure (SMILES): CC(=O)O[C@H]1[C@@H](OC(C)=O)C(C)(C)/C=C/[C@H](C)C(=O)[C@@]2(OC(C)=O)C[C@@](C)(O)[C@H](OC(C)=O)[C@@H]2[C@H]2OC(=O)CC[C@@]2(OC(=O)C(C)C)[C@@H]1OC(=O)C(C)C

Activity [5]: inhibitor [+]
Structure (SMILES): CC(=O)O[C@H]1[C@@H](OC(C)=O)C(C)(C)/C=C/[C@H](C)C(=O)[C@@]2(OC(C)=O)C[C@@](C)(OC(C)=O)[C@H](OC(C)=O)[C@@H]2[C@H]2OC(=O)CC[C@@]2(OC(C)=O)[C@H]1OC(=O)C(C)C [TERRACINOLIDE B]

Activity [7]: inhibitor [+]
Structure (SMILES): CC(=O)O[C@H]1[C@@H](OC(C)=O)C(C)(C)/C=C/[C@H](C)C(=O)[C@@]2(OC(C)=O)C[C@@](C)(O)[C@H](OC(C)=O)[C@@H]2[C@H]2OC(=O)CC[C@@]2(OC(C)=O)[C@@H]1OC(=O)C(C)C [TERRACINOLIDE K]
